According to paper PMC6896334 (Cell reports, 2019):
One block for each molecule: values may come before it. Residues, ends and D or L forms follow the SMILES beside them. *: point of attachment. Cbz = O=C(OCc1ccccc1)*

How the values were obtained:
[1] = test system: choroidal neovascularization; test: Laser-induced choroidal neovascularization; format: in vivo, mouse; conditions: intravitreal 1 μg dose, day 14
Summary of the method: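 Female C57BL/6 mice aged 4–6 weeks had laser rupture of Bruch's membrane at three sites per eye. Test compounds (1 or 5 µg) or DMSO were given intravitreally. At day 14, choroidal flat mounts were stained with FITC-Griffonia simplicifolia lectin, and CNV area was measured by fluorescence image analysis by an observer masked to group.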

Id1 [2] = target: T1, Id1 (Mus musculus, UniProt P20067); test: Western blot for Id1 in 4T1 cells; format: cell-based; conditions: 4T1, 0–20 μM AGXA, 24 h
T1 sequence (P20067 1-148 isoform P20067-2): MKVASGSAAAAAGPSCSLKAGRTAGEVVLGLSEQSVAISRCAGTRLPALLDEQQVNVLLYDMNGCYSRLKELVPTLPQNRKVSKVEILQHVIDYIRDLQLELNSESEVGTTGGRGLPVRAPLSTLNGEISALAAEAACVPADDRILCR
Summary of the method: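 4T1 cells were treated 24 h, collected by trypsinization, washed in PBS and lysed in sucrose/Tris pH 8.0/400 mM NaCl/MgCl2/0.5% NP40 buffer with protease inhibitors. Id1 immunoblots were quantified from 700 and 800 channel intensities, blank-subtracted and normalized to tubulin; IC50 reported from blots.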

Id1 [3] = target: T1, Id1; test: Circular dichroism; format: binding; conditions: AGX51 0–50 μM; AGXA 0–110 μM in DMSO
[4] = target: T2, NanoLuc luciferase ID1 fusion protein (Homo sapiens, UniProt P41134); test: NanoBRET target engagement assay in permeabilized 293T cells; format: binding
T2 sequence (P41134 1-155): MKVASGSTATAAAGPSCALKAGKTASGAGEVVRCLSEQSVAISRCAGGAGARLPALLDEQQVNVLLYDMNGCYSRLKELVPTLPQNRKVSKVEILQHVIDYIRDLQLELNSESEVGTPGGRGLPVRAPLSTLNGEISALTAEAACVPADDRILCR
Summary of the method: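 293T cells transfected with an N-terminal NanoLuc–ID1 fusion construct and plated 24 h later. Cells received 2 µM fluorescent tracer plus 0–60 µM competitor, then were permeabilised with digitonin (50 µg/mL). NanoBRET Nano-Glo substrate was added and the BRET ratio read, following the kit protocol for intracellular target engagement.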

HCT116 cells = test: HCT116 cell viability; format: cell-based, human; conditions: cell-based assays (HCT116 and 4T1)
Summary of the method: (§1)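 MTT viability: cells seeded at 5000/well and left overnight, then exposed to the test compound for 24 h. MTT (5 mg/mL) was added for 4 h, medium removed and formazan dissolved in DMSO. Absorbance was read at 570 nm.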

ID1, ID2, ID3, and ID4 = test: Western blot for ID proteins in HCT116 cells; format: cell-based, human; conditions: HCT116, 0–10 μM AGXA, 24 h
Id1-E47 interaction = target: T3, Id1-E47 interaction (Mus musculus, UniProt P20067); test: In vitro electrophoretic mobility shift assay; format: biochemical; conditions: data not shown
T3 sequence (P20067 1-148 isoform P20067-2): T1 sequence (P20067 1-148 isoform P20067-2)
Summary of the method: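 Bacterially purified full-length E47 was mixed with a 32P-labelled E-box probe from the muscle creatine kinase enhancer, plus BSA, DTT, poly dI-dC, salmon sperm DNA and HeLa nuclear extract, with or without purified full-length Id1. Test compounds in DMSO (or DMSO alone) were added at rising concentrations for 30 min. Complexes were resolved on 5% native PAGE and autoradiographed.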

Id proteins = test: Degradation of Id proteins in cells; format: cell-based; conditions: data not shown
Cell viability assays = format: cell-based; conditions: data not shown
Summary of the method: as §1

Id1 (59–104) = target: T4, Id1 (59–104) (Mus musculus, UniProt P20067); test: UV crosslinking of AGX51-XL2 to purified Id1 and mass spectrometry; format: binding; conditions: UV light 20 minutes
T4 sequence (P20067 59-104): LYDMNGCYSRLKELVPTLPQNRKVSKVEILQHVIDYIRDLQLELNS
Summary of the method: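 Purified Id1 (aa 59–104, 1 µg) was mixed in the dark with 19.7 ng of a benzophenone photoreactive test-compound analog in DMSO and UV-irradiated for 20 min, with a no-UV control. Samples were run in the dark on a 15% denaturing gel and silver stained. Bands were excised for mass spectrometry.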

E47 = target: T5, E47 (Homo sapiens, UniProt P15923); test: UV crosslinking of AGX51-XL2 to E47 and mass spectrometry; format: binding; conditions: data not shown
T5 sequence (P15923 1-651 isoform P15923-2): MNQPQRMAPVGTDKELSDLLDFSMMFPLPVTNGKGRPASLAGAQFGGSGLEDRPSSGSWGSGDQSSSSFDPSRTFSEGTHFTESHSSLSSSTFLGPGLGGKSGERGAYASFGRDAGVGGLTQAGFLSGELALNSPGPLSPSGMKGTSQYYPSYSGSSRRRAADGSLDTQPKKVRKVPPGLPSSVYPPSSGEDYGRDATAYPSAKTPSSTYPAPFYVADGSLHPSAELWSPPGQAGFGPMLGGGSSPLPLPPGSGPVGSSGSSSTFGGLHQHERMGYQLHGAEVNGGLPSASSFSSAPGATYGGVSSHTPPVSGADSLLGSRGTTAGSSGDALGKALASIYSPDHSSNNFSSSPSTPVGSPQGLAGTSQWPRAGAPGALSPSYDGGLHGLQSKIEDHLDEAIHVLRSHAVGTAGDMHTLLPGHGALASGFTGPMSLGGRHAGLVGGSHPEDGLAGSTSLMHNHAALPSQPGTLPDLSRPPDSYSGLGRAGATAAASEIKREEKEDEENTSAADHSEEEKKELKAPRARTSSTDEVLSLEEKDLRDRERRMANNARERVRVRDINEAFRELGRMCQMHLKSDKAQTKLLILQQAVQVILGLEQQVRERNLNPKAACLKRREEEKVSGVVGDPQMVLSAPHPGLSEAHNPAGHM

FLAG-ID1 = target: T6, FLAG-ID1 (Homo sapiens, UniProt P41134); test: Ubiquitylation assay in HCT116 and U87 glioma cells; format: cell-based; conditions: 60 μM AGX51 2 h, then 20 μM MG132 for 6 h
T6 sequence (P41134 1-155): T2 sequence (P41134 1-155)
Summary of the method: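 HCT116 cells co-transfected with FLAG-tagged ID1 and HA-ubiquitin. After 36 h they were exposed to 60 µM test compound for 2 h, then 20 µM MG132 for a further 6 h. Cells were washed in ice-cold PBS, lysed in TBS (50 mM Tris pH 8.0, 150 mM NaCl) containing 2% SDS, and boiled for 10 min.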

effect on Id1 secondary structure (CD spectra) (Id1 [3]): greater activity than AGX51 | competition with the AGX51 tracer (BRET ratio) ([4]; 2 μM AGX51 tracer, 0–60 μM competitor, 50 μg/mL digitonin): more efficiently | reduction in IC50 values relative to AGX51 (HCT116 cells): ~4 fold
Molecule: 6-chloro-2-methyl-N-(4-propoxyphenyl)quinolin-4-amine hydrochloride [AGXA]
area of CNV, AGXA compared with AGX51 [1]: worked better than AGX51 | Id1 protein levels relative to AGX51 (Id1 [2]): reduced Id protein levels at lower concentrations than AGX51 | ID1 protein levels relative to AGX51 (ID1, ID2, ID3, and ID4): reduced Id protein levels at lower concentrations than AGX51

concentrations required to perturb Id1 in the EMSA assay, relative to AGX51 (Id1-E47 interaction): higher concentrations
Molecule: CC(C)c1ccc(NNC(=O)c2cc3ccccc3s2)cc1 [AGX8, N’-(4-isopropylphenyl)benzo[b]thiophene-2-carbohydrazide]
concentrations required to degrade Id proteins in cells, relative to AGX51 (Id proteins): higher concentrations | IC50 in cell viability assays, relative to AGX51 (Cell viability assays): higher IC50

Molecule: COc1ccccc1C(CCN(Cc1ccccc1)C(=O)CCOCCOCCNC(=O)CCC1=[N+]2C(=Cc3ccc(-c4ccc[nH]4)n3[B-]2(F)F)C=C1)c1ccc2c(c1)OCO2 (stereo not shown) [AGX51 tracer, 3-(17-(benzo[d][1,3]dioxol-5-yl)-14-benzyl-17-(2-methoxyphenyl)-3,13-dioxo-7,10-dioxa-4,14-diazaheptadecyl)-5,5-difluoro-7-(1H-pyrrol-2-yl)-5H-5λ4-dipyrrolo[1,2-c:2’,1’-f][1,3,2]diazaborinin-4-ium]
BRET ratio ([4]; tracer 0–4 μM, digitonin-permeabilized 293T cells): dose-dependent increase in the BRET ratio

Molecule: O=C(NCCC(c1ccccc1)c1ccccc1)c1ccc(C(=O)c2ccccc2)cc1 [AGX51-XL2, 4-benzoyl-N-(3,3-diphenylpropyl)bezamide]
covalent binding to Id1 after UV exposure (Id1 (59–104)): covalently binding to Id1 at six residues (V73, P74, T75, P77, Q78, and R80) | covalent binding to E47 (E47): nor was there evidence of AGX51-XL2 binding to E47

ID1 ubiquitylation (FLAG-ID1): ID1 ubiquitylation was observed
Molecule: CC(C)C[C@@H](C=O)NC(=O)[C@H](CC(C)C)NC(=O)[C@H](CC(C)C)NC(=O)OCc1ccccc1 [MG132] (Cbz-Leu-Leu-Leu-aldehyde)
